Test results published in ChEMBL document CHEMBL5380839, “Design and Pharmacological Characterization of α4β1 Integrin Cyclopeptide Agonists: Computational Investigation of Ligand Determinants for Agonism versus Antagonism” (J Med Chem, 2023).
Values belong to the compound of their own block, whether it stands above or below them. Starred links: 1 amine or outer side, 2 acyl side, 3 side chain; linkers in the order of their positions; H or OH if unused. Positions of bridges follow the written chain, without caps; N, C: chain ends. Non-standard residues stand in square brackets, D forms with d. Residues, ends and D or L forms follow the SMILES beside them. Groups on a side chain read outwards from the residue. *: point of attachment. dPhe(4-NH2) = Nc1ccc(C[C@@H](N)C(=O)O)cc1; Phe(4-NH2) = Nc1ccc(C[C@H](N)C(=O)O)cc1; X1 = O=C(Cc1ccc(N[*:1])cc1)[*:2]; NH(2-Me-phenyl) = Cc1ccccc1N*; Phg = N[C@H](C(=O)O)c1ccccc1; d(β3hA) = C[C@@H](N)CC(=O)O; CO = O=C([*:1])[*:2]; NHPr = CCCN*

Assays:
Integrin alpha-4/beta-1 [1] = molecular target: T1, Integrin alpha-4/beta-1 (Homo sapiens, UniProt P05556+P13612); test: Agonist activity at alpha4beta1 integrin receptor in human Jurkat E6.1 cells assessed as inhibition of fibronectin-induced cell adhesion pre-incubated for 30 mins followed by 30 mins incubation in fibronectin coated wells by fluorescence plate reader assay; format: cell-based
[2] = Stability in mouse serum assessed as parent compound remaining incubated upto 3 hrs by RP HPLC analysis; format: ADME, cell-free; settings: read-out: Stability
In short: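 Peptide stock (10 mM in Tris buffer pH 7.4) diluted 1:20 into mouse serum and held at 37 °C. […] Remaining peptide in the supernatant measured by RP HPLC. Triplicate, repeated three times.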

Integrin alpha-M/beta-2 [3] = molecular target: T2, Integrin alpha-M/beta-2 (Homo sapiens, UniProt P05107+P11215); test: Agonist activity at alphaMbeta2 integrin receptor in human HL-60 cells assessed as inhibition of fibrinogen-induced cell adhesion pre-incubated for 30 mins followed by 30 mins incubation in fibrinogen coated wells by fluorescence plate reader assay; format: cell-based
[4] = molecular target: T3, Integrin alpha4/beta7 complex (Homo sapiens, UniProt P26010+P48169); test: Agonist activity at alpha4beta7 integrin receptor in human RPMI-8866 cells assessed as inhibition of mucosal vascular add-ressin cell adhesion molecule 1-induced cell adhesion pre-incubated for 30 mins followed by 30 mins incubation in mucosal vascular add-ressin cell adhesion molecule 1 coated wells by fluorescence plate reader assay; format: cell-based
Integrin alpha-5/beta-1 = Integrin alpha-5/beta-1 (Homo sapiens, UniProt P05556+P08648); test: Binding affinity to alpha5beta1 integrin receptor (unknown origin) preincubated for 30 mins followed by 30 mins incubation in fibronectin coated wells by fluorescence based assay; format: protein-complex assay
Integrin alpha-4/beta-1 [5] = molecular target: T1, Integrin alpha-4/beta-1; test: Binding affinity to alpha4beta1 integrin receptor (unknown origin) preincubated for 30 mins followed by 30 mins incubation in vascular cell adhesion molecule 1-induced cell adhesion coated wells by fluorescence based assay; format: protein-complex assay
[6] = molecular target: T3, Integrin alpha4/beta7 complex; test: Binding affinity to alpha4beta7 integrin receptor (unknown origin) preincubated for 30 mins followed by 30 mins incubation in mucosal vascular add-ressin cell adhesion molecule 1 coated wells by fluorescence based assay; format: protein-complex assay
Integrin alpha-M/beta-2 [7] = molecular target: T2, Integrin alpha-M/beta-2; test: Binding affinity to alphaMbeta2 integrin receptor (unknown origin) preincubated for 30 mins followed by 30 mins incubation in fibrinogen coated wells by fluorescence based assay; format: protein-complex assay
Integrin alpha-4/beta-1 [8] = molecular target: T1, Integrin alpha-4/beta-1; test: Binding affinity to alpha4beta1 integrin receptor (unknown origin) preincubated for 30 mins followed by 30 mins incubation in fibronectin coated wells by fluorescence based assay; format: protein-complex assay

T1 sequence (P05556 whole entry): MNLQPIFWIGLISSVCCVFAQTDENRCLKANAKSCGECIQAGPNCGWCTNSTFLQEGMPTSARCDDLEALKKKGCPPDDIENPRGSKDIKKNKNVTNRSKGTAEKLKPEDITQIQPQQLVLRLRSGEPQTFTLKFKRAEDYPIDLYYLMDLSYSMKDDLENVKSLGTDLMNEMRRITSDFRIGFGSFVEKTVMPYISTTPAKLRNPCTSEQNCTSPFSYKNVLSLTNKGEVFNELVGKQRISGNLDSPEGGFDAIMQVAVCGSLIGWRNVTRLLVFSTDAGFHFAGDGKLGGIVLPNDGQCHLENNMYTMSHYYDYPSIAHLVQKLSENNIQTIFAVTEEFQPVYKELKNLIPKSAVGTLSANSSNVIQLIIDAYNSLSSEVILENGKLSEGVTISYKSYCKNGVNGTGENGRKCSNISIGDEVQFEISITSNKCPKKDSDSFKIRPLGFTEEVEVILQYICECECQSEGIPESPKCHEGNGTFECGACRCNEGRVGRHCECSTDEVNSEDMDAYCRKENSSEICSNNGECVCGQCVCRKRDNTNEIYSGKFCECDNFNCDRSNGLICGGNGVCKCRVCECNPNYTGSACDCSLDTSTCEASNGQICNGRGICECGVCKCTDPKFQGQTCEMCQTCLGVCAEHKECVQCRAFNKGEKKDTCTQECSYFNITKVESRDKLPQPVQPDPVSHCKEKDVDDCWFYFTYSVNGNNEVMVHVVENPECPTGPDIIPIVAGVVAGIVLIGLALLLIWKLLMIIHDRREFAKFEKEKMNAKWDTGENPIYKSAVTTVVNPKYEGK
T1 sequence (P13612 whole entry): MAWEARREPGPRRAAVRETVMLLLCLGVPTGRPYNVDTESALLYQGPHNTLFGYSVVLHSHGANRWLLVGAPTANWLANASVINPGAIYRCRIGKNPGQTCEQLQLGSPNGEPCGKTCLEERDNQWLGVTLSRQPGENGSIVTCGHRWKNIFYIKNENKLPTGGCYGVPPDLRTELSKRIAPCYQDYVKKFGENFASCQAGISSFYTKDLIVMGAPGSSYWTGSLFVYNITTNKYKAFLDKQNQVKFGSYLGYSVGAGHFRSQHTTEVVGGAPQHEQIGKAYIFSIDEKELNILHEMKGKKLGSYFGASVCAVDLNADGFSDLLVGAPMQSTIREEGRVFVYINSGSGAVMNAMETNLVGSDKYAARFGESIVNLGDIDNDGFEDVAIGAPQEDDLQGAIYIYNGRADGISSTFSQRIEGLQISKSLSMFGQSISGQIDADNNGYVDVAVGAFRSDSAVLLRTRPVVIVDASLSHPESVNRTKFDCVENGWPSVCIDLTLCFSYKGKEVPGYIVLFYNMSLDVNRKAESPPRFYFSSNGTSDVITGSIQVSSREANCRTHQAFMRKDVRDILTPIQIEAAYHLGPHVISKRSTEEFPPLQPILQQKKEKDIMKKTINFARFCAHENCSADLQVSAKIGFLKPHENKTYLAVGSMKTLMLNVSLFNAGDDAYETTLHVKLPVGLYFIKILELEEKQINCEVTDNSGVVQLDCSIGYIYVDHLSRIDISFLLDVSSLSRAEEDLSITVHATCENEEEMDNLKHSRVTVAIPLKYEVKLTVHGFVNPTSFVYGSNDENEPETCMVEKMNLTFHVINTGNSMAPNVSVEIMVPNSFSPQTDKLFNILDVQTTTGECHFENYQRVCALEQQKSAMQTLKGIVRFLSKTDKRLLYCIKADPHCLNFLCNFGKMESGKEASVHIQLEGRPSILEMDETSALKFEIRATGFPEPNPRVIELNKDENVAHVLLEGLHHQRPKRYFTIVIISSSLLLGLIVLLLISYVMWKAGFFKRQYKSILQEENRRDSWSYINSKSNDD
T2 sequence (P05107 23-769 limits assumed, other chains not shown): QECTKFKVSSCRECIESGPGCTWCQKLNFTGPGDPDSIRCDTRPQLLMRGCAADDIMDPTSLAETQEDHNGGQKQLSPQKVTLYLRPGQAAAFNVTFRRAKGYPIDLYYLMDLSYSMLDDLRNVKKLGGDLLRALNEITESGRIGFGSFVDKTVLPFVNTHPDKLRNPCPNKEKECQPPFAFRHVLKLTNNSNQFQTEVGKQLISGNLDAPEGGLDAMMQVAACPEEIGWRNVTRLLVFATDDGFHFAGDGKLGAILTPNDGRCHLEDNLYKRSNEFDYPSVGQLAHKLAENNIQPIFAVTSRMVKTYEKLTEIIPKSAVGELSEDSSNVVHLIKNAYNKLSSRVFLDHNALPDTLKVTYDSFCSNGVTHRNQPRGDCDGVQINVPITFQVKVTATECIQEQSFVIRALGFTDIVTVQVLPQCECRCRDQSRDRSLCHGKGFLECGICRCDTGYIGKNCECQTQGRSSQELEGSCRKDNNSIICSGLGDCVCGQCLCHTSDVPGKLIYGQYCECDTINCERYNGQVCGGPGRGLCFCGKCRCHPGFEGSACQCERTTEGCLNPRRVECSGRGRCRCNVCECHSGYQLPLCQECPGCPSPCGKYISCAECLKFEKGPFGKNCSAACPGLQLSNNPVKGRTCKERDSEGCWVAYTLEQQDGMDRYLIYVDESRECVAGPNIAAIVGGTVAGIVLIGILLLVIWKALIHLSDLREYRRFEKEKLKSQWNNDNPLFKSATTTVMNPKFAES
T3 sequence (P48169 whole entry): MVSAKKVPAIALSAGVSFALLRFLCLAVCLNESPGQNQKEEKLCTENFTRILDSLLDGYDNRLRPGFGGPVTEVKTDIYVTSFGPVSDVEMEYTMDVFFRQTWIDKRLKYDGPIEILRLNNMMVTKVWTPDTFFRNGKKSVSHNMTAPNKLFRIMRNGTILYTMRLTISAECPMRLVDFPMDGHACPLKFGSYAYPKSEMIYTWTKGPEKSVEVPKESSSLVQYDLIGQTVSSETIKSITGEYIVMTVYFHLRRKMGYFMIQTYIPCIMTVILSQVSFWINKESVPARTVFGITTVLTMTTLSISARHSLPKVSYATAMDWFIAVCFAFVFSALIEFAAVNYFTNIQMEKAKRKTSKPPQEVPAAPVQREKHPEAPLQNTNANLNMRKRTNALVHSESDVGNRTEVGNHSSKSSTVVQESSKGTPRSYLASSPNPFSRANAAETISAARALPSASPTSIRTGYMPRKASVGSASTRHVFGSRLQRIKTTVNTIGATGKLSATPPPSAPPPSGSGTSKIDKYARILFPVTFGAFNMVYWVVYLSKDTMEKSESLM
T3 sequence (P26010 whole entry): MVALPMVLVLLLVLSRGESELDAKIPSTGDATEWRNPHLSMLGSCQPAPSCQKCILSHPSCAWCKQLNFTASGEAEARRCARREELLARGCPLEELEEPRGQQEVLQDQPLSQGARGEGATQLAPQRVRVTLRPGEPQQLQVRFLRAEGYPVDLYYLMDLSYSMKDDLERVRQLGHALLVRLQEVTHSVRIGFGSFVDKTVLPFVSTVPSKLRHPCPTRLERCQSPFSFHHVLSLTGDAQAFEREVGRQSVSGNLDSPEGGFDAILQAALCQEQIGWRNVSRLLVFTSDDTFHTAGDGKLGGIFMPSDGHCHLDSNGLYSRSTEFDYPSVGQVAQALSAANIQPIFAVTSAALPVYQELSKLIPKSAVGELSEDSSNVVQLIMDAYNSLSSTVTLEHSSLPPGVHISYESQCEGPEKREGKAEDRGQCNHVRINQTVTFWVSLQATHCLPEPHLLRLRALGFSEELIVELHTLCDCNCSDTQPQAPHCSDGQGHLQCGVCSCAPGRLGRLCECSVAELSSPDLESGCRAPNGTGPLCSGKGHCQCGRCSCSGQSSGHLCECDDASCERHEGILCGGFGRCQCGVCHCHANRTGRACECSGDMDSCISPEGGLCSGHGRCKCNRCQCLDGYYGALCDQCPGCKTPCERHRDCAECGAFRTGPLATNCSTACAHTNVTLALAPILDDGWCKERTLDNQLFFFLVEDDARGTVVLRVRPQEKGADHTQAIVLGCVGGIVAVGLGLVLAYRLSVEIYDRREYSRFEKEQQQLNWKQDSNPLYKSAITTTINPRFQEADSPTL

EC50 (Integrin alpha-4/beta-1 [1]): > 5 µM
Compound: Cc1ccccc1NC(=O)Nc1ccc(C[C@@H]2NC(=O)C[C@@H](C)NC(=O)[C@H](C(C)C)NC(=O)[C@H](CC(=O)O)NC(=O)[C@H](CC(C)C)NC2=O)cc1 (cyclo([Phe(4-NH2)]([CO-NH(2-Me-phenyl)])LDV[d(β3hA)]))

Compound: Cc1ccccc1NC(=O)Nc1ccc(C[C@@H]2NC(=O)C[C@@H](C(=O)O)NC(=O)[C@H](C(C)C)NC(=O)[C@H](CC(=O)O)NC(=O)[C@H](CC(C)C)NC2=O)cc1 ([Phe(4-NH2)]([CO-NH(2-Me-phenyl)])LDVD-OH; lactam N-5)
remaining at 3 h [2]: > 85%

remaining at 3 h [2]: > 85%
Compound: Cc1ccccc1NC(=O)Nc1ccc(C[C@H]2NC(=O)C[C@@H](C(=O)O)NC(=O)[C@H](C(C)C)NC(=O)[C@H](CC(=O)O)NC(=O)[C@H](CC(C)C)NC2=O)cc1 ([dPhe(4-NH2)]([CO-NH(2-Me-phenyl)])LDVD-OH; lactam N-5)

EC50 (Integrin alpha-M/beta-2 [3]): > 5 µM | EC50 [4]: > 5 µM
Compound: Cc1ccccc1NC(=O)N1C(=O)CC1CC(=O)NCC(=O)O (centres undefined)

EC50 (Integrin alpha-4/beta-1 [1]): > 5 µM
Compound: CCCNC(=O)[C@@H]1CC(=O)N[C@@H](Cc2ccc(NC(=O)Nc3ccccc3C)cc2)C(=O)N[C@@H](CC(C)C)C(=O)N[C@@H](CC(=O)O)C(=O)N[C@@H](C(C)C)C(=O)N1 ([Phe(4-NH2)]([CO-NH(2-Me-phenyl)])LDVD-NHPr; lactam N-5)

Compound: Cc1ccccc1NC(=O)Nc1ccc(C[C@@H]2NC(=O)C[C@@H](C(=O)O)NC(=O)[C@H](C(C)C)NC(=O)[C@H](C)NC(=O)[C@H](Cc3ccccc3)NC2=O)cc1 ([Phe(4-NH2)]([CO-NH(2-Me-phenyl)])FAVD-OH; lactam N-5)
IC50 (Integrin alpha-5/beta-1): > 5 µM | IC50 (Integrin alpha-4/beta-1 [5]): 0.899 µM | IC50 [6]: > 5 µM | IC50 (Integrin alpha-M/beta-2 [7]): > 5 µM | IC50 (Integrin alpha-4/beta-1 [8]): 0.976 µM | EC50 (Integrin alpha-4/beta-1 [1]): 1.06 µM

EC50 (Integrin alpha-4/beta-1 [1]): > 5 µM
Compound: Cc1ccccc1NC(=O)Nc1ccc(C[C@H]2NC(=O)C[C@@H](C)NC(=O)[C@H](C(C)C)NC(=O)[C@H](CC(=O)O)NC(=O)[C@H](CC(C)C)NC2=O)cc1 (cyclo(DV[d(β3hA)][dPhe(4-NH2)]([CO-NH(2-Me-phenyl)])L))

EC50 (Integrin alpha-M/beta-2 [3]): > 5 µM | EC50 [4]: > 5 µM
Compound: Cc1ccccc1NC(=O)N1C(=O)CC1CC(=O)O (centres undefined)

Compound: Cc1ccccc1NC(=O)Nc1ccc(CC(=O)N[C@@H](CC(C)C)C(=O)N[C@@H](CC(=O)O)C(=O)N[C@H](C(=O)N2CCC[C@H]2C(=O)O)C(C)C)cc1 ({NH(2-Me-phenyl)-CO}-[X1]LDVP-OH)
IC50 [6]: > 1 µM | IC50 (Integrin alpha-M/beta-2 [7]): > 1 µM

EC50 (Integrin alpha-4/beta-1 [1]): > 5 µM
Compound: Cc1ccccc1NC(=O)Nc1ccc(C[C@H]2NC(=O)C[C@@H](C(=O)O)NC(=O)[C@H](c3ccccc3)NC(=O)[C@H](CC(=O)O)NC(=O)[C@H](CC(C)C)NC2=O)cc1 ([dPhe(4-NH2)]([CO-NH(2-Me-phenyl)])LD[Phg]D-OH; lactam N-5)

EC50 (Integrin alpha-4/beta-1 [1]): > 5 µM
Compound: Cc1ccccc1NC(=O)Nc1ccc(C[C@@H]2NC(=O)C[C@@H](C(=O)O)NC(=O)[C@H](C(C)C)NC(=O)[C@H](CC(=O)O)NC(=O)[C@H](Cc3ccccc3)NC2=O)cc1 ([Phe(4-NH2)]([CO-NH(2-Me-phenyl)])FDVD-OH; lactam N-5)
